In ChEMBL document CHEMBL5108071, “Potent and Specific Activators for Mitochondrial Sirtuins Sirt3 and Sirt5” (J Med Chem, 2022):
Active and inactive are the calls of the source. No cut-off for these calls is given here.

Tests used:
[1] = target: NAD-dependent protein deacylase sirtuin-5, mitochondrial (Homo sapiens) (UniProt Q9NXA8); assay: Activation of N-terminal his-tagged human SIRT5 (34 to 302 residues) expressed in Escherichia coli assessed as fold activation at 10 uM using CPS1-succ537 as substrate in presence of NAD+; details: filed as activator
In short: (§1)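 Coupled enzymatic deacylation assay (nicotinamidase/GDH-coupled, continuous): 1.5 μM recombinant Sirtuin (expressed in E. coli, Ni-NTA purified, tag removed, size-exclusion purified) with 50 μM substrate peptide and 100 μM NAD+, without or with 10 μM or 100 μM 1,4-DHP, 5% final DMSO. Activity expressed relative to no-compound control.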
Target sequence in this assay (Q9NXA8 37-310 limits assumed): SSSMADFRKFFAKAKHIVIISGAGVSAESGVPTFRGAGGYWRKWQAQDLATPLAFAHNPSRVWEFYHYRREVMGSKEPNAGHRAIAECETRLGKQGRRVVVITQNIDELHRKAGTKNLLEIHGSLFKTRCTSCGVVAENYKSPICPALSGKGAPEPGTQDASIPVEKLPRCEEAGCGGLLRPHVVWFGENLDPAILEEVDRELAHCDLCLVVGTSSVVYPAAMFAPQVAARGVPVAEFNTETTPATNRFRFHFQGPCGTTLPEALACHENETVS

[2] = target: T1, NAD-dependent protein deacetylase sirtuin-1 (Homo sapiens) (UniProt Q96EB6); assay: Activation of N-terminal his-tagged human SIRT1 expressed in Escherichia coli assessed as fold activation at 10 to 100 uM using p53-acK381 as substrate in presence of NAD+; details: filed as activator, dose 10-100 µM; in short: as §1
T1 sequence (whole entry): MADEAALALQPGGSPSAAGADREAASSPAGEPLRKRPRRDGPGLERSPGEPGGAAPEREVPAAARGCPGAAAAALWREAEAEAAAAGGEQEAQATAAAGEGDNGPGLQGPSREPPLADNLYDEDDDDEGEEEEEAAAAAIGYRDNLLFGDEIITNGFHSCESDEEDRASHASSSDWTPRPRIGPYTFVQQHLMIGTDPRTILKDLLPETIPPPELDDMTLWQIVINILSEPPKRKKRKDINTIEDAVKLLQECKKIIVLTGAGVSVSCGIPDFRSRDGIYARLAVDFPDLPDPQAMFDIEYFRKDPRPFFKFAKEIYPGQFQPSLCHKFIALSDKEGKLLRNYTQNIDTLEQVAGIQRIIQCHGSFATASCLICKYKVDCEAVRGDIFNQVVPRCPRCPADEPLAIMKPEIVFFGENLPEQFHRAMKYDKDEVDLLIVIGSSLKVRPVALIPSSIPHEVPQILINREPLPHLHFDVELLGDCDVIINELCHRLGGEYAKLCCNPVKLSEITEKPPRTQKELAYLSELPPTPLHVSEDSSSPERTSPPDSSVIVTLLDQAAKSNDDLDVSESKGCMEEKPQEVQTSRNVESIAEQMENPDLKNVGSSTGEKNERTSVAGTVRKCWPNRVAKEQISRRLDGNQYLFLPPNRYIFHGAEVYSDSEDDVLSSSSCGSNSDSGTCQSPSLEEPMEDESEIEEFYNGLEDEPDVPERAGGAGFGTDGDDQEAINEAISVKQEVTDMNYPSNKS

[3] = target: NAD-dependent protein deacylase sirtuin-5, mitochondrial (Homo sapiens) (UniProt Q9NXA8); assay: Activation of human recombinant SIRT5 assessed as decrease in PDHA1-succinylation at 100 uM by Western blot analysis; details: filed as activator
Target sequence in this assay (Q9NXA8 whole entry, looked up, the tested form may be a part): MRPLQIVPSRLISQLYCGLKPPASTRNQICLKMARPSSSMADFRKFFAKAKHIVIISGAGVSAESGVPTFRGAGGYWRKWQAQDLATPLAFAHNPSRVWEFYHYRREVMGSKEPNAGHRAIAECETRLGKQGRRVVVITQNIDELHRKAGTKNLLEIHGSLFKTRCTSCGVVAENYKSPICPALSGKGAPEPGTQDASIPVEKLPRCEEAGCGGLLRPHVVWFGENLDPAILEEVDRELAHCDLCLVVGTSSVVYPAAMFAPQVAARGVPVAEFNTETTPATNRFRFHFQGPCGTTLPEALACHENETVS

[4] = target: NAD-dependent protein deacylase sirtuin-5, mitochondrial (Homo sapiens) (UniProt Q9NXA8); assay: Activation of SIRT5 in human S2-013 cells assessed as decrease in GOT1 acetylation at 20 uM incubated for 24 hrs by Western blot analysis; details: filed as activator
Target sequence in this assay (Q9NXA8 whole entry, looked up, the tested form may be a part): as above

[5] = target: NAD-dependent protein deacylase sirtuin-5, mitochondrial (Homo sapiens) (UniProt Q9NXA8); assay: Activation of N-terminal his-tagged human SIRT5 (34 to 302 residues) expressed in Escherichia coli assessed as fold activation at 100 uM using CPS1-succ537 as substrate in presence of NAD+; details: filed as activator; in short: as §1
Target sequence in this assay (Q9NXA8 37-310 limits assumed): as the sequence (Q9NXA8 37-310 limits assumed) above

[6] = target: NAD-dependent protein deacylase sirtuin-5, mitochondrial (Homo sapiens) (UniProt Q9NXA8); assay: Activation of SIRT5 in human CAPAN-1 cells assessed as decrease in GOT1 acetylation at 20 uM incubated for 24 hrs by Western blot analysis; details: filed as activator
Target sequence in this assay (Q9NXA8 whole entry, looked up, the tested form may be a part): as the sequence (Q9NXA8 whole entry, looked up, the tested form may be a part) above

[7] = target: T1, NAD-dependent protein deacetylase sirtuin-1 (Homo sapiens); assay: Activation of N-terminal his-tagged human SIRT1 expressed in Escherichia coli at 10 to 100 uM using p53-acK381 as substrate in presence of NAD+; details: filed as activator, dose 10-100 µM
In short: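 Compound titration in the nicotinamidase/GDH-coupled deacylation assay. 1.5 μM recombinant Sirt1 (E. coli-expressed, Ni-NTA purified, tag removed, size-exclusion purified) was used with 50 μM p53-acK381 peptide and 100 μM NAD+. 1,4-DHP was added at the indicated concentrations in 5% final DMSO.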

[8] = target: NAD-dependent protein deacylase sirtuin-5, mitochondrial (Homo sapiens) (UniProt Q9NXA8); assay: Activation of SIRT5 in human MDA-MB-231 cells assessed as decrease in GLS activity at 50 uM using TMP substrate incubated for 4 to 24 hrs; details: filed as activator, time 4-24 hrs
Target sequence in this assay (Q9NXA8 whole entry, looked up, the tested form may be a part): as above

[9] = target: NAD-dependent protein deacylase sirtuin-5, mitochondrial (Homo sapiens) (UniProt Q9NXA8); assay: Activation of N-terminal his-tagged human SIRT5 (34 to 302 residues) expressed in Escherichia coli assessed as fold activation at 10 to 100 uM using CPS1-succ537 as substrate in presence of NAD+; details: filed as activator, dose 10-100 µM; in short: as §1
Target sequence in this assay (Q9NXA8 37-310 limits assumed): as the sequence (Q9NXA8 37-310 limits assumed) above

[10] = target: NAD-dependent protein deacylase sirtuin-5, mitochondrial (Homo sapiens) (UniProt Q9NXA8); assay: Activation of N-terminal his-tagged human SIRT5 (34 to 302 residues) expressed in Escherichia coli assessed as desuccinylation of substrate at 100 uM using CPS1-succ537 as substrate in presence of NAD+ by Mass spectrometry analysis; details: filed as activator
In short: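 MS-based desuccinylation assay: same components as coupled assay (1.5 μM Sirt5, 50 μM CPS1-succK537 peptide, 100 μM NAD+, 5% DMSO) but in 50 mM Na-phosphate pH 7.8 with 0.05 μg/μL PNCA to remove nicotinamide; compound at 100 μM; product and substrate peptides quantified by mass spectrometry.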
Target sequence in this assay (Q9NXA8 37-310 limits assumed): as above

[11] = target: T2, NAD-dependent protein deacetylase sirtuin-3, mitochondrial (Homo sapiens) (UniProt Q9NTG7); assay: Activation of N-terminal his-tagged human SIRT3 (114 to 380 residues) expressed in Escherichia coli assessed as fold activation at 100 uM using ACS2-acK642 as substrate in presence of NAD+; details: filed as activator
T2 sequence (whole entry): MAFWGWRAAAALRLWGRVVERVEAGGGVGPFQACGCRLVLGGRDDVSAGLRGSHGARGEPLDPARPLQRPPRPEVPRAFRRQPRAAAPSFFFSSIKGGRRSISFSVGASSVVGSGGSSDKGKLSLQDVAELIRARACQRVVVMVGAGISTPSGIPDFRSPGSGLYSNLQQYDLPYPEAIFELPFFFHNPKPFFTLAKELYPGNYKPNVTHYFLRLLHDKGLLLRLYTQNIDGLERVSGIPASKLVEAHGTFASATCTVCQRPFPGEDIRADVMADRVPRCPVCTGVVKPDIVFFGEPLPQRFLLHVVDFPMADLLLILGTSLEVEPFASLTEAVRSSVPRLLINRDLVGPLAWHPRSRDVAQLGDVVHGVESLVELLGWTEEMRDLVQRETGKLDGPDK
In short: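 Coupled continuous enzymatic assay (nicotinamidase/GDH-linked): 1.5 µM purified Sirt3 with 50 µM ACS2-acK642 peptide and 100 µM NAD+, compound at 10 µM, 100 µM or titrated, 5% DMSO final; fold deacetylation versus no-compound control.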

[12] = target: T1, NAD-dependent protein deacetylase sirtuin-1 (Homo sapiens); assay: Activation of N-terminal his-tagged human SIRT1 expressed in Escherichia coli assessed as fold activation at 100 uM using p53-acK381 as substrate in presence of NAD+; details: filed as activator; in short: as §1
[13] = target: T3, NAD-dependent protein deacetylase sirtuin-2 (Homo sapiens) (UniProt Q8IXJ6); assay: Inhibition of N-terminal SUMO-tagged human SIRT2 (43 to 356 residues) expressed in Escherichia coli at 100 uM using acetylated alpha tubulin-K25 as substrate in presence of NAD+ relative to control; in short: as §1
T3 sequence (whole entry): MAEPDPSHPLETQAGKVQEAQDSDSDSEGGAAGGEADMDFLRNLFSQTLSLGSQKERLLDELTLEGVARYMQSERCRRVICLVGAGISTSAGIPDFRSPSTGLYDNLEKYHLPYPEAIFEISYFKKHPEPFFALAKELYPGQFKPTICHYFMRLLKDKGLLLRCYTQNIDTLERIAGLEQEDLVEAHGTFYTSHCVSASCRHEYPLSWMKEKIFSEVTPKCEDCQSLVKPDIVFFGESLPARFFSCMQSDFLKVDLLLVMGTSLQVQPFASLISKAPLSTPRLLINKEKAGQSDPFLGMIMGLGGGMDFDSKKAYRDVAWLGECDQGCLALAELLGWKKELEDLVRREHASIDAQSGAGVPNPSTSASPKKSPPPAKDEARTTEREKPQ

[14] = target: T2, NAD-dependent protein deacetylase sirtuin-3, mitochondrial (Homo sapiens); assay: Inhibition of N-terminal his-tagged human SIRT3 (114 to 380 residues) expressed in Escherichia coli at 100 uM using ACS2-acK642 as substrate in presence of NAD+ relative to control; in short: as §1
[15] = target: T3, NAD-dependent protein deacetylase sirtuin-2 (Homo sapiens); assay: Activation of N-terminal SUMO-tagged human SIRT2 (43 to 356 residues) expressed in Escherichia coli assessed as deacetylation of substrate at 100 uM using acetylated alpha tubulin-K2 as substrate in presence of NAD+; details: filed as activator; in short: as §1

CCOC(=O)C1=CN(C(=O)c2ccccc2)C=C(C(=O)OCC)C1c1ccc(OC)cc1
fold change (FC) [1]: 1.2 | fold change (FC) [2]: 1.5

CCOC(=O)C1=CN(C(=O)c2ccccc2)C=C(C(=O)OCC)C1c1cccc(Cl)c1
Activity [3]: Active | fold change (FC) [1]: 1.2 | Activity [4]: Active | fold change (FC) [5]: 2 | Activity [6]: Active

CCOC(=O)C1=CN(C(=O)c2ccccc2)C=C(C(=O)OCC)C1c1ccccc1OC
fold change (FC) [5]: 2

CCOC(=O)C1=CN(C(=O)c2ccccc2)C=C(C(=O)OCC)C1c1ccc(C)cc1
fold change (FC) [5]: 2

CCOC(=O)C1=CN(Cc2cc(OC)c(OC)c(OC)c2)C=C(C(=O)OCC)C1c1cnc2ccccc2c1
Activity [7]: Active

CCOC(=O)C1=CN(Cc2ccccc2)C=C(C(=O)OCC)C1c1ccc(-c2ccccc2)cc1
fold change (FC) [5]: 2

CCOC(=O)C1=CN(C(=O)c2ccccc2)C=C(C(=O)OCC)C1c1ccsc1
Activity [3]: Active | Activity [8]: Active | Activity [4]: Active | fold change (FC) [9]: 3 | Activity [6]: Active | Activity [10]: Active

CCOC(=O)C1=CN(C(=O)c2cnccn2)C=C(C(=O)OCC)C1c1ccccc1
fold change (FC) [1]: 1.2 | fold change (FC) [5]: 2

CCOC(=O)C1=CN(C(=O)c2cc(OC)c(OC)c(OC)c2)C=C(C(=O)OCC)C1c1cccc(C)c1
Activity [7]: Active

CCOC(=O)C1=CN(C(=O)c2cccc3ccccc23)C=C(C(=O)OCC)C1c1ccccc1
fold change (FC) [5]: 2

CCOC(=O)C1=CN(C(=O)c2ccc3ccccc3c2)C=C(C(=O)OCC)C1c1ccccc1
fold change (FC) [2]: 1.5

CCOC(=O)C1=CN(Cc2ccccc2)C=C(C(=O)OCC)C1c1ccc2ccccc2c1
fold change (FC) [1]: 1.2 | fold change (FC) [5]: 2

CCOC(=O)C1=CN(C(=O)c2ccccc2)C=C(C(=O)OCC)C1c1ccc(Cl)cc1
fold change (FC) [1]: 1.2 | fold change (FC) [5]: 2

CCOC(=O)C1=CN(Cc2ccccc2)C=C(C(=O)OCC)C1c1ccccc1
fold change (FC) [11]: 2 | fold change (FC) [2]: 1.5

CCOC(=O)C1=CN(C(=O)c2cc(OC)c(OC)c(OC)c2)C=C(C(=O)OCC)C1c1cccc(Cl)c1
Activity [7]: Active

CCOC(=O)C1=CN(Cc2ccccc2)C=C(C(=O)OCC)C1c1ccsc1
fold change (FC) [2]: 1.5

CCOC(=O)C1=CN(C(=O)c2ccccc2)C=C(C(=O)OCC)C1c1ccoc1
Activity [7]: Active | fold change (FC) [9]: 3

CCOC(=O)C1=CN(C(=O)c2cc(OC)c(OC)c(OC)c2)C=C(C(=O)OCC)C1c1ccc(CN2CCN(C)CC2)cc1
fold change (FC) [12]: 2.5 | fold change (FC) [9]: 2

CCOC(=O)C1=CN(C(=O)c2cc(OC)c(OC)c(OC)c2)C=C(C(=O)OCC)C1c1ccsc1
fold change (FC) [12]: 2.5

CCOC(=O)C1=CN(Cc2ccccc2)C=C(C(=O)OCC)C1c1cncs1
inhibition [13]: 75% | inhibition [14]: 60%

CCOC(=O)C1=CN(C(=O)c2ccccc2)C=C(C(=O)OCC)C1c1ccccc1Cl
fold change (FC) [5]: 2

CCOC(=O)C1=CN(Cc2ccccc2)C=C(C(=O)OCC)C1c1cc2ccccc2s1
fold change (FC) [5]: 2

CCOC(=O)C1=CN(C(=O)c2cc(OC)c(OC)c(OC)c2)C=C(C(=O)OCC)C1c1cccc(F)c1
Activity [7]: Active

CCOC(=O)C1=CN(Cc2ccccc2)C=C(C(=O)OCC)C1c1cccc2ccccc12
fold change (FC) [5]: 2

CCOC(=O)C1=CN(C(=O)c2cc(OC)c(OC)c(OC)c2)C=C(C(=O)OCC)C1c1ccco1
fold change (FC) [12]: 2.5 | fold change (FC) [9]: 2 | Activity [15]: Active

CCOC(=O)C1=CN(Cc2cc(OC)c(OC)c(OC)c2)C=C(C(=O)OCC)C1c1ccccc1
Activity [7]: Active

CCOC(=O)C1=CN(C(=O)c2cc(OC)c(OC)c(OC)c2)C=C(C(=O)OCC)C1c1ccoc1
fold change (FC) [12]: 2.5 | fold change (FC) [9]: 2 | Activity [15]: Active

CCOC(=O)C1=CN(Cc2ccccc2)C=C(C(=O)OCC)C1c1ccco1
fold change (FC) [2]: 1.5

CCOC(=O)C1=CN(C(=O)c2ccccc2)C=C(C(=O)OCC)C1c1cccc(OC)c1
fold change (FC) [1]: 1.2 | fold change (FC) [5]: 2

CCOC(=O)C1=CN(C(=O)c2ccccc2)C=C(C(=O)OCC)C1c1ccco1
fold change (FC) [9]: 2

CCOC(=O)C1=CN(C(=O)c2cnc3ccccc3n2)C=C(C(=O)OCC)C1c1ccccc1
fold change (FC) [1]: 1.2 | fold change (FC) [5]: 2 | fold change (FC) [2]: 1.5
